Laboratory results taken from paper PMC2651228 (Journal of medicinal chemistry, 2008).
“Also recorded” adds a separate entry of the source. Values belong to the compound of their own block, whether it stands above or below them.

Tests used:
Grb2 SH2 domain = Grb2 SH2 domain (Homo sapiens, UniProt P62993); experiment: SPR direct binding, amine-coupled Grb2 SH2 domain; conditions: for Ratio: Grb2, amine coupling, affinity relative to compound 2
Biotin-Grb2 SH2 domain = Biotin-Grb2 SH2 domain (Homo sapiens, UniProt P62993); experiment: SPR direct binding, streptavidin-captured biotin-Grb2 SH2 domain; conditions: Biotin-Grb2, SA capture; reference line of the ratio
PC3M cells [1] = experiment: Cell migration in modified Boyden chambers, HGF-stimulated; type: cell-based; conditions: HGF 50 ng/ml
Procedure, shortened: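 PC3M cells pretreated with test compound for 24 h, then seeded at 200,000 cells per modified Boyden chamber. Migration stimulated with recombinant human HGF (50 ng/ml), with unstimulated cells run in parallel. Migrated cells counted by light microscopy in four fields (1 × 1.4 mm) per well, triplicate wells per condition. Means expressed as percent maximum ± standard deviation, with a dose-response series.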

Grb2 = Grb2 (Homo sapiens, UniProt P62993); type: binding; conditions: SK-LMS-1 lysate; for Capture of Grb2 on compound-conjugated SA beads (anti-Grb2 immunoblot): compound 3 uM, washes 150-500 mM NaCl
Procedure, shortened: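 SK-LMS-1 cells serum-deprived 16 h, stimulated with recombinant human HGF (25 ng/ml) for 20 min and lysed in cold non-ionic detergent buffer. Biotinylated test compound (3 uM) incubated with lysate 1 h on ice. Streptavidin beads then mixed in 1 h at 4°C and washed 5 times in lysis buffer with increasing NaCl (150–500 mM). Read-out: SDS-PAGE and anti-Grb2 immunoblot.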

[2] = molecular target: proteins of SK-LMS-1 cell lysates (Homo sapiens, UniProt P62993); type: binding; conditions: compound-conjugated SA beads, cell extracts
Procedure, shortened: (§1)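 Biotinylated test compound captured proteins from HGF-stimulated (25 ng/ml, 20 min) SK-LMS-1 detergent lysate on streptavidin beads, washed with 150–500 mM NaCl. Beads exchanged into 100 mM ammonium bicarbonate, reduced (10 mM DTT, 1 h, 51°C), alkylated (55 mM iodoacetamide, 45 min, 25°C) and trypsin-digested 6 h at 25°C. Acidified peptides analysed by nLC-ESI-MS/MS (ion trap, top-seven data-dependent) and searched against human NCBI database.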

[3] = tested on: proteins of SK-LMS-1 cell lysates; type: binding, human; conditions: cell lysates; two or more unique peptides observed
Procedure, shortened: as §1

PAK1 [4] = experiment: PAK1 activation; type: cell-based; conditions: PC3M cells, 1 uM, 16 h
Procedure, shortened: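 PC3M cells serum-deprived and either treated with test compound (1 uM) or left untreated for 16 h. They were then left unstimulated or briefly stimulated with HGF (50 ng/mL) for set times. Lysates run on SDS-PAGE and immunoblotted with anti-phospho-PAK1 antibody, with total PAK1 immunoblot as loading control.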

PAK1 [5] = experiment: PAK1 nuclear translocation; type: cell-based; conditions: PC3M cells, 16 h, relative to nuclear CREB
Procedure, shortened: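 PC3M cells treated with test compound for 16 h. Nuclear extracts prepared in high-salt buffer, resolved by SDS-PAGE and immunoblotted for PAK1, with CREB immunoblotted as reference.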

PC3M cells [6] = experiment: Lamellipodia formation at wound edge, phalloidin staining, PC3M; type: cell-based; conditions: HGF + 1 uM compound
MDCK cells = experiment: Lamellipodia formation at wound edge, phalloidin staining, MDCK; type: cell-based, canine; conditions: HGF + 1 uM compound
cell motility = conditions: cited from earlier work
angiogenesis = conditions: cited from earlier work
tumor metastasis = conditions: cited from earlier work
[7] = tested on: Grb2-EGFR and Grb2-c-Met interactions; conditions: co-immunoprecipitation; cited from earlier work
[8] = tested on: Grb2 and focal adhesion kinase (FAK); conditions: treatment of cells; cited from earlier work

Chain of Grb2 SH2 domain (P62993 60-152 limits assumed): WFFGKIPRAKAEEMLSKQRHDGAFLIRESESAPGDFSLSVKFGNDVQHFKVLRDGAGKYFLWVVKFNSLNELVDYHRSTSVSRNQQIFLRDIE
Chain of Biotin-Grb2 SH2 domain (P62993 60-152 limits assumed): as above

- Ratio (Grb2 SH2 domain): 1
- Ratio (Biotin-Grb2 SH2 domain): 1
SMILES: NC(=O)C[C@H](NC(=O)C1(NC(=O)[C@H](Cc2ccc(C(C(=O)O)C(=O)O)cc2)NC(=O)C(=O)O)CCCCC1)C(=O)NCCCc1cccc2c(O)cccc12 [Compound 2, 2-{4-[2-(1-(1S)-{2-Carbamoyl-1-[3-(5-hydroxy-naphthalen-1-yl)-propylcarbamoyl]-ethylcarbamoyl}-cyclohexylcarbamoyl)-2-(2S)-(oxalyl-amino)-ethyl]-phenyl}-malonic acid]

- Capture of Grb2 on compound-conjugated SA beads (anti-Grb2 immunoblot) (Grb2): did not capture Grb2
- Capture of Grb2 tryptic peptides (ESI-MS/MS) [2]: not by compound 4-conjugated beads
SMILES: NC(=O)C[C@H](NC(=O)C1(NC(=O)[C@H](Cc2ccc(O)cc2)NC(=O)C(=O)O)CCCCC1)C(=O)NCCCc1cccc2c(OC(=O)CCCCCNC(=O)CCCC[C@@H]3SC[C@@H]4NC(=O)N[C@@H]43)cccc12 [Compound 4, (4R,5S,6S)-6-[5-(2-Oxo-hexahydro-thieno[3,4-d]imidazol-6-yl)-pentanoylamino]-hexanoic acid 5-{3-[3-carbamoyl-2-({1-[3-(4-hydroxy-phenyl)-2-(oxylyl-amino)-propionylamino]-cyclohexylcarbonyl}-amino)-propionylamino]-propyl}-naphthalen-1-yl ester]
- Grb2 SH2 domain binding affinity (in words) (Grb2 SH2 domain; assay not stated): very poor Grb2 SH2 domain binding affinity
- Inhibition of cell migration (in words) (PC3M cells [1]): No inhibition of cell migration

- Ratio (Grb2 SH2 domain): 3
- Capture of Grb2 on compound-conjugated SA beads (anti-Grb2 immunoblot) (Grb2): Grb2 was clearly retained
SMILES: NC(=O)C[C@H](NC(=O)C1(NC(=O)[C@H](Cc2ccc(C(C(=O)O)C(=O)O)cc2)NC(=O)C(=O)O)CCCCC1)C(=O)NCCCc1cccc2c(OC(=O)CCCCCNC(=O)CCCC[C@@H]3SC[C@@H]4NC(=O)N[C@@H]43)cccc12 [Compound 3]
- Inhibition of cell migration (in words) (PC3M cells [1]): significant and potent inhibition of migration
- Capture of Grb2 SH3 domain-associated proteins (immunoblot) (Grb2; SA-bound compound): revealed the presence of Nck1, Nck2, Gab1 and Sos1
- Capture of Grb2 tryptic peptides (ESI-MS/MS) [2]: captured by compound 3-conjugated SA beads
- Protein Name (identified by mass spectrometry, captured by streptavidin-immobilized 3, but not by streptavidin-immobilized 4) [3]: histone H2B family ^b; also recorded: ribosomal protein S23; also recorded: ribosomal protein L17; also recorded: ribosomal protein S17; also recorded: pyruvate kinase 3 ^a

SMILES: NC(=O)C[C@H](NC(=O)C1(NC(=O)[C@H](Cc2ccc(C(C(=O)O)C(=O)O)cc2)NC(=O)C(=O)O)CCCCC1)C(=O)NCCCc1cccc2ccccc12 [Compound 1]
- Ratio (Biotin-Grb2 SH2 domain): 1
- Inhibition of cell migration (in words) (PC3M cells [1]): Inhibition of cell migration
- Steady state level of PAK1 autophosphorylation (PAK1 [4]; no HGF): little effect
- HGF-stimulated PAK1 activation (PAK1 [4]; then HGF 50 ng/mL): completely inhibited
- PAK1 nuclear translocation (PAK1 [5]): decreased PAK1 nuclear translocation
- Actin reorganization and lamellipodia formation (phalloidin staining) (PC3M cells [6]): markedly reduced phalloidin staining at the leading edge
- Lamellipodia extension into the wound (MDCK cells): significantly reduced the area and distance that lamellipodia extended into the wound
- Cell motility (cell motility): blocks cell motility in a dose dependent fashion; also recorded: can inhibit cell motility
- Angiogenesis (angiogenesis): inhibit
- Tumor metastasis in vivo (tumor metastasis): inhibit
- Grb2-EGFR and Grb2-c-Met interactions [7]: able to disrupt Grb2-EGFR and Grb2-c-Met interactions
- HGF-stimulated physical association between Grb2 and FAK [8]: disrupts HGF-stimulated physical association between Grb2 and focal adhesion kinase (FAK)
